ChEMBL document CHEMBL1153726, “Synthesis and anticancer activity of sclerophytin-inspired hydroisobenzofurans” (Bioorg Med Chem Lett, 2009)

Test: Antitumor activity against human KB3 cells after 96 hrs by MTT assay
Format: functional, cell-based
Conditions: KB3, 96 h
In short: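 Human KB-3 carcinoma cells exposed to increasing compound concentrations; viability read by MTT colorimetric assay after 96 h. Values are means of triplicate assays, expressed relative to untreated controls.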

| Structure (SMILES) | IC50 [µM] |
| --- | --- |
| C=C(C)[C@H]1CC=C(C)[C@@]2(O)[C@@H]1[C@H](c1ccccc1Br)O[C@@H]2C(=O)OCC1CC1 | 50 |
| C=C(C)[C@H]1CC(=O)C(C)=C2[C@@H](C(=O)OCC)O[C@@H](c3cccc(Cl)c3Cl)[C@@H]21 | 5 |
| C=C(C)[C@H]1CC=C(C)[C@@]2(O)[C@@H]1[C@H](c1ccccc1Br)O[C@@H]2C(=O)OCC | 20 |
| C=C(C)[C@H]1CC=C(C)[C@@]2(O)[C@@H]1[C@H](c1cccc(Br)c1)O[C@@H]2C(=O)OCC | 3 |
